Assay results of several laboratories.
PIK3CA: Phosphatidylinositol 4,5-bisphosphate 3-kinase catalytic subunit alpha isoform (PIK3CA, Homo sapiens, UniProt P42336)
FOLH1: Glutamate carboxypeptidase 2 (FOLH1, Homo sapiens, UniProt Q04609)

COc1nc(-c2cccc(-c3ccccc3)c2C)ccc1CNCCNC(=O)CCCCCCCCCCC(=O)N1CCN(CCNC(=O)c2cc3c(=O)n4cccc(C)c4nc3n(CCc3cccs3)c2=N)CC1  Kd (Speckle-type POZ protein (SPOP, Homo sapiens, UniProt O43791); binding; BLI): 2.64 µM
CN(C)C(=O)c1cc2cnc(Nc3cccc(-c4cccc5c(=O)cc(N6CCOCC6)oc45)c3)nc2n1C1CCCC1  IC50 (PIK3CA; enzyme activity; inhibitor; radiometric): 8.17 µM
CCCCC(=O)Nc1ccc(-c2ccc3ncn(CCC)c(=O)c3c2)cn1  Kd (Phosphatidylinositol 5-phosphate 4-kinase type-2 beta (PIP4K2B, Homo sapiens, UniProt P78356); binding; competition with immobilised ligand): > 20 µM
CN1CCN(c2cc(=O)c3ccc(Nc4ncc5cc(C(=O)N(C)C)n(C6CCCC6)c5n4)cc3o2)CC1  IC50 (PIK3CA; enzyme activity; inhibitor; radiometric): > 10 µM
O=C1C(=Nc2ccc(Cl)cc2)c2ccccc2N1Cc1ccc(Br)cc1  IC50 (PIK3CA; enzyme activity; inhibitor; ADP detection): 0.0298 µM
O=S(=O)(O)NC1CCCCC1  EC50 (T1R2/T1R3 (Homo sapiens, UniProt Q7RTX0+Q8TE23); calcium signal; agonist): 2750 µM
CCC(C(=O)N1C(=O)C(=Nc2ccc(Cl)cc2Br)c2ccccc21)c1ccccc1 (centres unmarked)  IC50 (PIK3CA; enzyme activity; inhibitor; ADP detection): 0.409 µM
CC[C@H](C)[C@H](NC(=O)C[C@@H](NC(=O)CCC(=O)O)C(=O)O)C(=O)N[C@H]1CCc2cccc3c2N(C1=O)[C@H](C(=O)NCc1cn[nH]n1)C3  Ki (Granzyme B (GZMB, Homo sapiens, UniProt P10144); enzyme activity; inhibitor; fluorescence): 0.0072 µM
O=C(O)CC[C@H](NC(=O)N[C@@H](CCCCNC(=O)CCCCCCC(=O)NCCCC[C@@H](NC(=O)[C@H](CCC(=O)O)NC(=O)[C@H](CCC(=O)O)NC(=O)CCC(=O)NCCCN1CC[S][Tc]2(=[O])[S]CC[N]2CC1)C(=O)O)C(=O)O)C(=O)O (some centres unmarked)  Kd (FOLH1; binding; radioligand): 0.0068 µM
COc1cc(N=C2C(=O)N(Cc3ccccc3)c3ccccc32)cc(OC)c1  IC50 (Phosphatidylinositol 4,5-bisphosphate 3-kinase catalytic subunit beta isoform (PIK3CB, Homo sapiens, UniProt P42338); enzyme activity; inhibitor; ADP detection): 0.038 µM
CC1(C)CN(CCCCC(=O)N[C@@H](CCCCNC(=O)CCCCCCC(=O)NCCCC[C@H](NC(=O)N[C@@H](CCC(=O)O)C(=O)O)C(=O)O)C(=O)O)CC[N]2CC(C)(C)[S][Tc]2(=[O])[S]1 (some centres unmarked)  Kd (FOLH1; binding; radioligand): 0.0144 µM
C=CCN1C(=O)C(=Nc2cccc(C)c2)c2ccccc21  IC50 (PIK3CA; enzyme activity; inhibitor; ADP detection): 0.205 µM
CN(C)C(=O)c1cc2cnc(Nc3ccc4c(=O)cc(N5CCOCC5)oc4c3)nc2n1C1CCCC1  IC50 (PIK3CA; enzyme activity; inhibitor; radiometric): 0.0325 µM
CC1(C)CN(CCCCC(=O)N[C@H](Cc2ccccc2)C(=O)N[C@H](Cc2ccccc2)C(=O)N[C@@H](CCCCNC(=O)CCCCCCC(=O)NCCCC[C@H](NC(=O)N[C@@H](CCC(=O)O)C(=O)O)C(=O)O)C(=O)O)CC[N]2CC(C)(C)[S][Tc]2(=[O])[S]1 (some centres unmarked)  Kd (FOLH1; binding; radioligand): 0.0155 µM
